ChEMBL document CHEMBL1932986, “Synthesis and in vitro antimycobacterial activity of compounds derived from (R)- and (S)-2-amino-1-butanol - The crucial role of the configuration” (Eur J Med Chem, 2012)

Columns and labels:
[1] = test system: Candida tropicalis; experiment: Antifungal activity against Candida tropicalis ATCC 20336 at 25 mg/ml after 72 hrs by agar diffusion test; assay type: functional; conditions: ATCC 20336, 72 h, read-out: DIZ
Procedure, shortened: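 Yeast grown on yeast peptone dextrose agar; wells cut in the seeded agar are filled with compound solution in DMSO. Read-out is the diameter of the clear inhibition zone.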

[2] = test system: Saccharomyces cerevisiae; experiment: Antifungal activity against Saccharomyces cerevisiae ATCC 9763 at 12.5 mg/ml after 72 hrs by agar diffusion test; assay type: functional; conditions: ATCC 9763, 72 h, read-out: DIZ
Procedure, shortened: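 Agar diffusion: yeasts grown on yeast peptone dextrose agar and fungi on potato dextrose agar. Wells are filled with […] of compound solution in DMSO at various concentrations, and the clear-zone diameter is measured. Bracketed values give the lowest concentration (mg/ml) that produces a zone >11 mm. A first screen is run at 50 mg/ml.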

SMILES | zone of inhibition at 25000 µg/mL [1] | zone of inhibition at 12500 µg/mL [2]
OC(Cn1cncn1)(Cn1cncn1)c1ccc(F)cc1F [FLUCONAZOLE] | 35 mm | –
CCC(C)n1ncn(-c2ccc(N3CCN(c4ccc(OCC5COC(Cn6cncn6)(c6ccc(Cl)cc6Cl)O5)cc4)CC3)cc2)c1=O (configuration not stated) [ITRACONAZOLE] | – | 30 mm
